Measurements taken from article PMC9401565 (Clinical Cancer Research, 2021).
pEC50, pKd: −log10 of the molar value. Like-named read-outs stand apart in the source and are kept apart here.

Key:
[1] = tested on: BCR pathway in DoHH-2 cells; assay: BCR downstream signaling in IgM-stimulated cells, Western blot; assay type: cell-based; conditions: IgM-stimulated DoHH-2
TXK = biological target: T1, TXK (Homo sapiens, UniProt P42681); assay: KINOMEscan quantitative binding assay
T1 sequence (P42681 1-527): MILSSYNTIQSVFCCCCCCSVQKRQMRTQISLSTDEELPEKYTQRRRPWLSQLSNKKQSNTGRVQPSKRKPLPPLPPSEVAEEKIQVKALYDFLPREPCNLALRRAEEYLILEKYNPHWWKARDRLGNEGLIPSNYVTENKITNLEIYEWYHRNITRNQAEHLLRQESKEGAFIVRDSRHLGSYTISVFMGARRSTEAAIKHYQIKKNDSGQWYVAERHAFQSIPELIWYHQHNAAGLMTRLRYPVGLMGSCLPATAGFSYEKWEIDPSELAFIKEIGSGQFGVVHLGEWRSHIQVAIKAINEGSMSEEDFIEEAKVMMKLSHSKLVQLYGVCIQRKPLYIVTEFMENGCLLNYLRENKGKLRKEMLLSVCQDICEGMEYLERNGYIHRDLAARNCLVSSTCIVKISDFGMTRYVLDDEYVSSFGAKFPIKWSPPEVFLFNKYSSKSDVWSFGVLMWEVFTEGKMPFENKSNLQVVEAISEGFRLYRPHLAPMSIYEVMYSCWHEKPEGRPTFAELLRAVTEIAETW

BTK [2] = biological target: T2, BTK (Homo sapiens, UniProt Q06187); assay: KINOMEscan quantitative binding assay
T2 sequence (Q06187 whole entry): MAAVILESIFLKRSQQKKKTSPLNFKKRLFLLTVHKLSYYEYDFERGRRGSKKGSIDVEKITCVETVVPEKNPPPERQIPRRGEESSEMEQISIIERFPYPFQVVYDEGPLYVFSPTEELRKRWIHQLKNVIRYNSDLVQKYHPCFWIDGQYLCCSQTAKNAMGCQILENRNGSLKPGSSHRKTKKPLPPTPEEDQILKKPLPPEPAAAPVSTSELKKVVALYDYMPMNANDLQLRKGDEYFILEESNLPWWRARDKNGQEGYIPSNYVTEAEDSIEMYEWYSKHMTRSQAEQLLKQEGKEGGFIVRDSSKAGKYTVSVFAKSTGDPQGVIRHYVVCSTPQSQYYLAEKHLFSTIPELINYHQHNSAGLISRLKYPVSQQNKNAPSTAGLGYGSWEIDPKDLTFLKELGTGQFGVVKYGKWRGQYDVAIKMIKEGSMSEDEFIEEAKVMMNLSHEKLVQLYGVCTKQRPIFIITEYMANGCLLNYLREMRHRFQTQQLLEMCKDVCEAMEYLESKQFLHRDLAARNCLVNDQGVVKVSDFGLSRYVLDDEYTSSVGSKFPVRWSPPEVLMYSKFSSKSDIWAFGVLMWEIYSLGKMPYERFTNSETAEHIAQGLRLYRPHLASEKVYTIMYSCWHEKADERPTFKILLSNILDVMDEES

[3] = tested on: 10 parental B-NHL cell lines; assay: CellTiter-Glo viability assay, mean over cell line panel; assay type: cell-based; conditions: 72 h, read-out: mean GI50
REC-BTK^wt (REC-1) cells = assay: CellTiter-Glo viability assay; assay type: cell-based; conditions: Homo sapiens, Rec1, 72 h
[4] = PK analysis, TG-1701 plasma concentrations; assay type: in vivo, human; conditions: patients, from 100 to 300 mg
phosphopeptides in PBMC = assay type: in vivo, human; conditions: early-responder patients, 4-hour postdose
CLL, MCL, WM = conditions: cited from earlier work; for preliminary overall response rate (ORR): 200 mg daily monotherapy, median follow-up 7 months ref 17
p-BTK, MYC, YES1 = assay: Immunoblot of p-BTK, Ikaros, MYC and YES1 in PBMC lysates of patients with CLL; assay type: in vivo, human; conditions: early-responder patients, 4 hours posttreatment
CLL = assay: Phase I trial NCT03671590, clinical outcome of 6 patients with CLL; assay type: in vivo, human
Summary of the method: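 Relapsed/refractory CLL patients in trial NCT03671590 took oral test compound once daily (200, 300 or 400 mg) until progression or intolerable toxicity. ALC was recorded on day 1. CLL cell percentage was derived from ALC against the upper normal limit. Best tumor reduction was assessed at C3D1 and graded as partial response or stable disease.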

[5] = tested on: REC-1^GFP+LUC+ MCL xenograft; assay: REC-1 xenograft model, tumor growth inhibition; assay type: in vivo, CB17-SCID mice; conditions: 25 mg/kg, every day, 17-day dosing
Summary of the method: (§1)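 CB17-SCID mice were inoculated subcutaneously with […] REC-1GFP+Luc+ or UPN-IbruR cells. Tumor growth and vital parameters were monitored. Mice received oral test compound at 25 mg/kg daily or vehicle for 17 days. Endpoint tumor burden was read by bioluminescence for REC-1 and by caliper for UPN-IbruR. TGI was calculated versus vehicle.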

BTK [6] = biological target: T2, BTK; assay: BTK occupancy in patient PBMC lysates; assay type: in vivo; conditions: 6 patients with CLL, 4 hours after treatment
MINO MCL xenograft = MINO MCL xenograft model, tumor growth inhibition; assay type: in vivo, nude mice; conditions: orally, twice a day, 16-day treatment
[7] = tested on: BTK and AKT phosphorylation; assay: MINO xenograft, intratumor BCR-related kinases by Western blot; assay type: in vivo, nude mice; conditions: single oral gavage 50 mg/kg
Summary of the method: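 Nude mice aged 6–7 weeks were implanted subcutaneously with 5 × 10^6 MINO cells. Dosing was oral once tumors reached 100–200 mm3. Tumor protein extracts were immunoblotted for BCR-related kinases. Densitometry was normalized to GAPDH or tubulin and referred to the control sample.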

UPN-IbruR MCL xenograft = assay: UPN-IbruR xenograft model, tumor growth; assay type: in vivo, CB17-SCID mice; conditions: 25 mg/kg, every day, 17 days
Summary of the method: as §1

BTK^C481S = BTK^C481S (Homo sapiens, UniProt Q06187, C481S); assay: BTK kinase activity assay, 33P-ATP filtration; assay type: biochemical; conditions: BTK^C481S vs BTK^wt
Chain of BTK^C481S (Q06187 whole entry C481S): as the sequence (Q06187 whole entry) above, with C481S counted along it

REC-BTK^C481S cells = assay: CellTiter-Glo viability assay; assay type: cell-based; conditions: REC-1–BTK^C481S
JAK3 = JAK3 (Homo sapiens, UniProt P52333); assay: KINOMEscan quantitative binding assay
Chain of JAK3 (P52333 781-1124 limits assumed): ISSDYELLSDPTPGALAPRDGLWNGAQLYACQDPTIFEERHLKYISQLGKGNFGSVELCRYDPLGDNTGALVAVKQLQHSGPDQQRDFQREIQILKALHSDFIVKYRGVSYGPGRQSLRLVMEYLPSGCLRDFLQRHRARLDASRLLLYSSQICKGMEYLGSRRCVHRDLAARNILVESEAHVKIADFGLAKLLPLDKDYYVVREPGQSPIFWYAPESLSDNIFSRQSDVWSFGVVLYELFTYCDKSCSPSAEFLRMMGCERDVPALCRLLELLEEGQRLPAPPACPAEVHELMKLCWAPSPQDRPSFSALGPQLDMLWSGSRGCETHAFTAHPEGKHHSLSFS

REC-BTK^KO cells = assay: CellTiter-Glo viability assay; assay type: cell-based
MCL cell lines = assay: CellTiter-Glo viability assay, mean over MCL cell lines; assay type: cell-based; conditions: 72 h, read-out: mean GI50
BTK^wt = BTK^wt (Homo sapiens, UniProt Q06187); assay: BTK kinase activity assay, 33P-ATP filtration; assay type: biochemical
Chain of BTK^wt (Q06187 whole entry): as the sequence (Q06187 whole entry) above

For CC#CC(=O)N1CC[C@@H](n2cc(-c3ccc(Oc4c(F)cccc4F)cc3)c3c(N)n[nH]c(=O)c32)C1 [TG-1701], the “concentration of maximal effects on BCR downstream signaling” value [1] was 100 nmol/L, the “Kd fold higher than that of ibrutinib” value (TXK) was 68 fold and the pKd (BTK [2]) was 8.52. The GI50 [3] was 6.4 µM, the GI50 (REC-BTK^wt (REC-1) cells) was 3.83 µM and the “dose dependence of Cmax and AUC0–8 hours” value [4] was “approximately dose-proportional increases”. For the same compound, the “phosphorylation of Ikaros p-Ser442/445 upon treatment” value (phosphopeptides in PBMC) was “totally dephosphorylated”, the “preliminary overall response rate (ORR)” value (CLL, MCL, WM; CLL) was 95% and the “preliminary overall response rate (ORR)” value (CLL, MCL, WM; MCL) was 50%. The “complete responses (CR)” value (CLL, MCL, WM; TG-1701 monotherapy ref 17) was “No complete responses (CR) are confirmed”, the “preliminary overall response rate (ORR)” value (CLL, MCL, WM; WM) was 95% and the “downregulation of MYC protein” value (p-BTK, MYC, YES1) was 48%. For the same compound, the “downregulation of p-BTK protein” value (p-BTK, MYC, YES1) was 70%, the “increase of YES1 levels” value (p-BTK, MYC, YES1) was roughly 5 fold and the “Clinical outcome (% reduction)” value (CLL; patient AII-0011, 400–300 mg daily) was 87%. For the same compound, the “Clinical outcome (% reduction)” value (CLL; patient AIJ-0001, 200 mg daily) was 38%, the Clinical outcome (CLL; patient AIJ-0005, 300 mg daily) was “SD-PR” and the “Clinical outcome (% reduction)” value (CLL; patient AIJ-0005, 300 mg daily) was 56%. The “Clinical outcome (% reduction)” value (CLL; patient AIJ-0015, 400 mg daily) was 86%, the Clinical outcome (CLL; patient AIK-0003, 200 mg daily) was “SD (lymphocytosis)” and the “tumor TGI versus vehicle” value [5] was 53%. For the same compound, the BTK occupancy (BTK [6]) was “Near-complete BTK occupancy”, the TGI (MINO MCL xenograft; 25 mg/kg) was 56% and the TGI (MINO MCL xenograft; 50 mg/kg) was 72%. For the same compound, the TGI (MINO MCL xenograft; 100 mg/kg) was 78%, the “duration of BTK and AKT dephosphorylation in tumor” value [7] was “at least 24 hours” and the “earliest time of AKT dephosphorylation in tumor” value [7] was 4 h. For the same compound, the “earliest time of BTK dephosphorylation in tumor” value [7] was 2 h, the “sensitivity of UPN-IbruR tumors” value (UPN-IbruR MCL xenograft) was “almost insensitive” and the “fold decrease in inhibitory kinase activity” value (BTK^C481S) was 54.8 fold. The “fold less sensitive compared with parental REC-1 cells” value (REC-BTK^C481S cells) was 2.8 fold, the “Kd fold higher than that of ibrutinib” value (JAK3) was greater than 94 fold and the “sensitivity of REC-BTK^KO cells” value (REC-BTK^KO cells) was “refractory”. For the same compound, the GI50 (MCL cell lines) was 4.3 µM and the pEC50 (BTK^wt) was 8.17.

With C=CC(=O)N1CCC[C@@H](n2nc(-c3ccc(Oc4ccccc4)cc3)c3c(N)ncnc32)C1 [ibrutinib, reference compound] the “concentration of maximal effects on BCR downstream signaling” value [1] was 10 nmol/L, the GI50 [3] was 14.1 µM and the GI50 (REC-BTK^wt (REC-1) cells) was 5.82 µM. For the same compound, the “sensitivity of REC-BTK^KO cells” value (REC-BTK^KO cells) was “refractory” and the GI50 (MCL cell lines) was 10.8 µM.
